Source: PubChem BioAssay
CHT inh: inhibitors of human choline transporter CHT | High affinity choline transporter 1 (Homo sapiens), Q9GZV3 | CHT-expressing cells, membrane potential dye, choline response; stronger effect = lower value | B-score at 10 µM | 0.86% of 310,000 active;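 active means B-score over 3 SD under the library average, and starting fluorescence ratio not unusually high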;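 further: choline stimulus applied at its EC90 after an EC20 pre-addition; B-score computed on integrated fluorescence ratio after choline addition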
Target sequence (Q9GZV3 whole entry, looked up): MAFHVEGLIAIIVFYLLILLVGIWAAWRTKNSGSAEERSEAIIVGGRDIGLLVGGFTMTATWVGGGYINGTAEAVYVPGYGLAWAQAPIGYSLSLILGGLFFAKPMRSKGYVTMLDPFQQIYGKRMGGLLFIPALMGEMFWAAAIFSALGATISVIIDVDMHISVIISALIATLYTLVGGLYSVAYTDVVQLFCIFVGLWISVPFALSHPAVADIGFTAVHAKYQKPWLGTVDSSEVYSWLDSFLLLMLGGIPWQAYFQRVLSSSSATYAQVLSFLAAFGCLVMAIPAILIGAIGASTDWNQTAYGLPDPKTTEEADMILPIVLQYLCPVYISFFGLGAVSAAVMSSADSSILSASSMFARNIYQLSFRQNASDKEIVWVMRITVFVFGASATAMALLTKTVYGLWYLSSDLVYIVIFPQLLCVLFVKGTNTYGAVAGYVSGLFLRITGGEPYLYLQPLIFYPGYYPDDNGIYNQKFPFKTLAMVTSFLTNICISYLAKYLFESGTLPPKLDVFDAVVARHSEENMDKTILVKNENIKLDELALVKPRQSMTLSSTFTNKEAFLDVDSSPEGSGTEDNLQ
VIM-2 inh: VIM-2 metallo-beta-lactamase inhibitors, primary screen, biochemical, epi-absorbance readout, Pseudomonas aeruginosa enzyme; purified VIM-2, nitrocefin hydrolysis, epi-absorbance fluorescence; inhibition, % at 5.6 µM; 0.89% of 290,000 active;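 active means inhibition above the mean of all tested compounds plus 3 SD, cutoff set per screening run, cut at about 7.5% in these data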;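 further: red hydrolysis product quenches plate fluorescence so inhibitors raise well fluorescence; 0% = enzyme with DMSO and 100% = DMSO without enzyme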
TMEM16A inh: TMEM16A chloride channel inhibitors, primary screen, cell-based, HTS; Anoctamin-1 (Mus musculus), Q8BHY3; HEK293 TMEM16A/YFP iodide influx fluorescence, ionomycin; normalized B-score (activity score, 25-100; higher = stronger inhibition) at 10 µM; 1.2% of 310,000 active; AID 588511, 2011;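 active means ratio plate-corrected score three or more library SD toward inhibition, starting fluorescence score within five deviations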;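 further: score derived from kinetic fluorescence span divided by baseline fluorescence per well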
TMEM16A act: TMEM16A chloride channel activators or potentiators, primary screen, cell-based, HTS. B-score at 10 µM. Anoctamin-1 (Mus musculus), Q8BHY3. HEK293 TMEM16A/YFP-H148Q/I152L, iodide quench fluorescence; stronger effect = lower value. 0.3% of 340,000 active;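 active means fluorescence-ratio B-score plate-corrected deviation score at least 3 library SD below zero, with starting fluorescence score within 5 deviations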;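 further: channel opened by trigger with iodide after compound preincubation; score built on the fluorescence ratio of max minus min over baseline; more negative score means more quench and so TMEM16A activation or potentiation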
CHT allo act: CHT positive allosteric modulators, primary screen, cell-based, membrane potential dye, choline EC20 | High affinity choline transporter 1 (Homo sapiens), Q9GZV3 | AID 488977, 2010 | CHT-expressing cells; stronger effect = higher value; LV-AA mutant CHT in HEK293 cells | 0.49% of 310,000 active | B-score at 10 µM;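 active means initial fluorescence not abnormally high and integrated response B-score, plate-corrected, over 3 SD above library mean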
IMP-1 inh: IMP-1 metallo-beta-lactamase inhibitors, primary screen, biochemical, epi-absorbance readout, Pseudomonas aeruginosa enzyme; AID 1556, 2009; inhibition, % at 5.6 µM; purified IMP-1, nitrocefin hydrolysis, epi-absorbance fluorescence; 0.45% of 290,000 active; metallo-beta-lactamase IMP-1 (Pseudomonas aeruginosa);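 active means inhibition above the mean plus 3 SD of all compounds in the same screening run, cut at about 4.5% in these data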;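 further: 0% = IMP-1 with DMSO and 100% = DMSO wells lacking enzyme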
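System: purified IMP-1 / Input: IMP-1 dispensed at 0.2 nM / Medium: 50 mM HEPES pH 7.1, 50 µM ZnSO4, 0.05% Brij 35 / Timing: 15 min enzyme–compound preincubation, then 25 min nitrocefin reaction, 25 °C / Technique: plate fluorescence quenching by hydrolysis product, ex 480/em 530 nm / Repeats: singlicate testing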
* hit, by the source's call; i = inactive; . = not tested or not shown. A selection: hits, their analogues and other compounds. The true share with any hit is near 3.4%.

SMILES	CHT inh	VIM-2 inh	TMEM16A inh	TMEM16A act	CHT allo act	IMP-1 inh
CC(CC(=O)Nc1ncc([N+](=O)[O-])s1)c1ccccc1 (stereo unspecified)	i	-4	100*	i	i	-4
O=C(COC(=O)c1ccc([N+](=O)[O-])cc1Cl)Nc1cccnc1Cl	i	.	i	i	i	.
CN1/C(=C\C(=O)COC(=O)c2ccco2)C(C)(C)c2ccccc21	i	-2	i	i	i	-2
Cc1cc(N2O[C@H]3C=C[C@@H]2C3)no1	.	.	.	i	.	.
Cc1ccc(-c2nn(CC(=O)NCc3cc(-c4nn(C)c(=O)c5ccccc45)ccc3C)c(=O)c3ccccc23)cc1	i	-1	i	-7.8*	i	-3
COc1ccc(N2CCN(C(=O)CN3CCN(c4nc(-c5ccc(F)cc5)cs4)CC3)CC2)cc1	i	0	25*	i	i	-1
Oc1ccc(-c2n[nH]c(=S)n2Cc2ccccc2)cc1	i	11*	i	i	i	-2
CCOC(=O)c1ccc(S(=O)(=O)N2CCN(C(=O)c3ccccn3)CC2)cc1	.	.	.	i	.	.
COc1ccc(S(=O)(=O)Nc2ccc(Cc3ccncc3)cc2)cc1OC	i	-1	25*	i	i	-1
Cn1ccs/c1=N\C(=O)Nc1cccc(C(F)(F)F)c1	i	-2	i	i	i	-2
CCCc1cc(C(=O)Nc2ccc(C(=O)c3ccc(F)cc3)cc2)n(C)n1	i	0	100*	i	i	-3
Cc1sc2ncnc(N3CCC(C(=O)NNC(=O)COc4cccc(C(F)(F)F)c4)CC3)c2c1C	i	.	100*	i	i	.
COC(=O)c1cc2ccsc2n1CC(=O)Nc1cc(Cl)ccc1OC	i	-4	25*	i	i	-2
NS(=O)(=O)c1ccc(-c2cccc(/C=C3\SC(=O)NC3=O)c2)cc1	i	1	i	-4.9*	i	-2
CCOc1ccccc1OC(=O)CN1C(=O)c2ccccc2C1=O	i	0	i	i	i	-2
COc1ccccc1-c1ccc(SCc2ccccc2F)nn1	i	-1	25*	i	i	-2
O=[N+]([O-])c1ccccc1S(=O)(=O)N/C(=N/S(=O)(=O)c1ccccc1)c1ccccc1	.	.	.	i	.	.
O=S(=O)(c1ccc(S(=O)(=O)N2CCC(O)CC2)cc1)N1CCCC1	i	-3	i	i	i	0
Cc1cccc(NC(=O)COc2cccc3c2CCN(Cc2ccccc2)C3=O)c1C	i	0	i	-6.5*	i	-1
CC(=O)OCCn1c(C)[n+](CCOC(C)=O)c2cc(Cl)c(Cl)cc21	i	1	i	i	i	-1
COc1cccc(Nc2nc(-c3sc(NC(=O)CC(C)C)nc3C)cs2)c1	i	-4	i	i	i	5.9*
Cc1c(OC(C)C(=O)NCCCN2CCOCC2)ccc2c3c(c(=O)oc12)CCCC3 (stereo unspecified)	i	11*	i	i	i	-1
Cc1nc(N2CCN(C(=O)c3ccco3)CC2)c2c3c(sc2n1)CCCC3	i	2	i	i	i	0
CCOc1ccc(OCC(=O)OCc2cc(=O)n3cc(Br)ccc3n2)cc1	.	.	.	-10*	.	.
O=C1c2ccccc2C(=O)N1CSc1nnc2c3ccccc3n(CCc3ccccc3)c2n1	i	-1	i	i	i	3
SMILES	CHT inh	VIM-2 inh	TMEM16A inh	TMEM16A act	CHT allo act	IMP-1 inh
CCCCc1nc(N2CCOCC2)c(C#N)c2c1CCCC2	i	-3	i	i	i	-2
CS(=O)(=O)Nc1ccc(-c2cc(/C=C3\SC(N)=NC3=O)c[nH]c2=O)cc1	i	-1	i	i	i	-4
O=C(CCCn1cnc([N+](=O)[O-])n1)Nc1cccc2ccccc12	i	1	i	i	i	37*
CN(CC(=O)NCc1ccccc1)Cc1cccc(F)c1	i	-2	i	i	i	5.6*
CC(c1ccccc1)C1CC(=O)N(c2cc(Cl)ccn2)C1=O (stereo unspecified)	i	0	i	i	i	15*
CCn1c(CNC(=O)COc2ccc(C(C)C)cc2)nnc1SCC(=O)Nc1ccccc1C(C)C	i	-6	25*	i	i	-3
Cc1ccc(CSc2nnc(SCC(=O)N/N=C/c3c[nH]c4ccccc34)s2)cc1	.	-4	.	i	.	-3
CN(CC(=O)NCC(=O)Nc1ccc(F)cc1)CC(=O)Nc1ccc(Cl)c(C(F)(F)F)c1	.	.	.	i	.	.
COc1ccc2ncc(S(=O)(=O)c3ccccc3)c(N3CCN(c4ccccc4)CC3)c2c1	i	0	i	i	i	-2
O=C(CCS(=O)(=O)c1ccccc1)Nc1nncs1	i	-1	i	i	i	-5
CN(Cc1c(O)ccc2c1oc(=O)c1ccccc12)C1CCCCC1	i	8.7*	i	i	i	1
O=C(CN1CCc2cc3c(cc2C1)OCCCO3)Nc1c(F)cccc1F	i	-1	i	i	i	-2
O=C(NCCN1CCCC1)c1cccc(Cl)c1	i	-1	i	i	i	0
CCOC(=O)c1ccc(S(=O)(=O)N2CCN(C(=O)C3CSC4(C)CCC(=O)N34)CC2)cc1 (stereo unspecified)	.	.	.	i	.	.
Cc1ccc(-c2c3c(nc4sc(C(N)=O)c(N)c24)CCC3)cc1	i	1	i	i	i	-2
CC(C)=C(C#N)c1nc2ccccc2s1	i	0	i	i	i	-2
CCSc1nnc(NC(=O)C(CC)(C(F)(F)F)C(F)(F)F)s1	-5.2*	-5	100*	i	i	-5
CCC(=O)N(CCC(c1ccccc1)c1ccco1)Cc1cccs1 (stereo unspecified)	i	-3	i	i	9.5*	-2
O=[N+]([O-])c1ccc(O)c(-c2cc(C(F)(F)F)nc(-c3ccccc3)n2)c1	i	0	100*	i	i	2
O=c1[nH]c(-c2ccccc2)nn1-c1ccc(Br)cc1Br	i	-3	i	i	i	-3
CCn1c(CC(C)C)n[nH]c1=S	i	-1	i	i	i	-1
O=C(O)CSc1nnc(Cn2c(=O)sc3ccccc32)n1-c1cccc(Cl)c1	i	-2	i	i	i	-4
CN(CC(=O)Nc1ccc(F)cc1)C(=O)Cn1cnc2ccc([N+](=O)[O-])cc2c1=O	.	.	.	i	.	.
